Reference: article PMC3177239 (The Biochemical journal, 2011)

Columns and labels:
[1] = test system: cAMP levels in Calu-3 cells; experiment: Ratiometric FRET cAMP measurement; format: cell-based; conditions: CO-068 50 μM or FSK 10 μM added after baseline
How it was run: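 Calu-3 cells were transiently transfected (Lipofectamine) with the CFP-EPAC-YFP sensor and grown on glass-bottom dishes. Cells were washed twice and held in HBSS, in the dark at room temperature, on an inverted microscope. After baseline, time-lapse images were taken every 1 min (100–300 ms exposure) with an EM-CCD camera. The background-subtracted CFP/FRET emission ratio came from 10–20 regions in 3–5 cells. n = 4–5 separate experiments, mean ± s.e.m.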

[2] = test system: pig tracheal submucosal glands; experiment: Pig tracheal submucosal glands fluid secretion
How it was run: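 Pig tracheas collected within 1 h postmortem into ice-cold Krebs-Ringer bicarbonate buffer (1 μM indomethacin) gassed with 95% O2/5% CO2. Serosal side bathed at 37 °C. Agents were diluted in warm gassed buffer and added serosally after basal secretion was recorded. Carbachol 10 μM was added at the end to confirm viability. Rate was taken as the volume-vs-time slope (R² > 0.8): 10-min basal, 25-min stimulated. 11 pigs, 11–43 glands, mean ± s.e.m.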

| Structure (SMILES) | Increase in cAMP levels (CFP/FRET emission ratio) [1] | Increase in mean fluid secretion rate compared to basal secretion rate ([2]; FSK 10 μM or CO-068 50 μM, over 25 min) | Effect on FSK-induced fluid secretion ([2]; CFTRinh-172 50 μM plus FSK 10 μM) |
| --- | --- | --- | --- |
| C=C[C@@]1(C)CC(=O)[C@]2(O)[C@@]3(C)[C@@H](O)CCC(C)(C)[C@@H]3[C@H](O)[C@H](OC(C)=O)[C@@]2(C)O1 [FSK, forskolin] | 1.5 fold | 5 fold |  |
| O=C(O)c1ccc(/C=C2\SC(=S)N(c3cccc(C(F)(F)F)c3)C2=O)cc1 [CFTRinh-172] |  |  | markedly inhibited |
